Here are results for one molecule from paper PMC5696082 (Analytical biochemistry, 2017).

The target of this assay is T1, hCE3 (Homo sapiens, UniProt Q6UWW8).
T1 sequence (Q6UWW8 27-571): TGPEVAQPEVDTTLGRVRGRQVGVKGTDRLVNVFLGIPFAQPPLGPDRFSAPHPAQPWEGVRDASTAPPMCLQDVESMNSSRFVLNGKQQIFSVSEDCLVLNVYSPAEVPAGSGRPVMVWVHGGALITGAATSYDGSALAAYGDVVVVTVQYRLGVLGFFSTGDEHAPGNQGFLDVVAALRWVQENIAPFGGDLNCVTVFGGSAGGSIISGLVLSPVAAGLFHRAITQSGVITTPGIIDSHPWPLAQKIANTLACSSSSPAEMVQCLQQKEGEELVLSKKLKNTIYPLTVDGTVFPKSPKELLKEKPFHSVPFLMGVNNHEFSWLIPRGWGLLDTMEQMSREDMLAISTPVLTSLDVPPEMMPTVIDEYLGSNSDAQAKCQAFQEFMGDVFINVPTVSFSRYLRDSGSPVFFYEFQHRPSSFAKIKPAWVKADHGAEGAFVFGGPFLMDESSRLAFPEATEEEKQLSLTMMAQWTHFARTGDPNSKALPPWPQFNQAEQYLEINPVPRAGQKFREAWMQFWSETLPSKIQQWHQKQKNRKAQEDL
The experiment in a line: Specific activity of hCE3 towards substrates. It counts as biochemical. In a few lines: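 Enzymes expressed in baculovirus-infected High Five cells: hCE1 CHAPS-solubilised from the 100,000 g pellet, then DEAE-purified; hCE2/hCE3 crude soluble fraction; FAAH crude insoluble fraction. Substrate added to 50 µM final in 100 mM sodium phosphate pH 8.0, 0.1 mg/mL BSA, 1% DMSO. Fluorescence read every 30 s for ≥10 min at 37°C. Rates corrected for estimated purity: hCE1 25%, hCE2 4%, hCE3 3.5% (3% in footnotes), FAAH 6.9%. Triplicates.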

A value given as a limit tells only on which side of the number the result lay.

Regarding `CCCCC(C)CCC(=O)Nc1ccc(OC)nc1C` (centres unmarked) [4-MOMMP, N-(6-methoxy-2-methylpyridin-3-yl)-4-methyloctanamide], for the setting “Table 3, [S] = 50 µM, 37°C, pH 8, estimated 3% purity”, the “hCE3 Specific activity” value was <1 pmol/min/µg. Besides, the “Hydrolysis Specific Activity” value (Table 6, hCE3) was 1.4 ± 0.4 pmol/min/µg.
